Rows were chosen to be rich in hits. Some 1.4% of all compounds tested hit in one or more screens of this group.
Vif inh: blocks HIV Vif function | 0.35% of 340,000 active | AID 602346 | inhibition, % at 7.49 µM | HEK293T cells, Vif self-association by quenched fluorescence, imaging, 24 h; in the data active = inhibition above about 50%, passing the limit was not always enough; inconclusive = no clear call, values can overlap the other calls; inactive = below about 31%
SR-BI HDL uptake: inhibitors of mouse SR-BI mediated HDL lipid uptake; Q61009; ldlA[mSR-BI] CHO cells, DiI-HDL uptake fluorescence, 3 h; inhibition, % at 12.5 µM; 0.96% of 320,000 active; AID 488896;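 active = mean replicate inhibition of at least 70% and a set share of replicates each scoring 70 or more; inconclusive = meets just one of the two criteria; inactive = fails both criteria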
PKA-R2B act: activates the human PKA-R2B holoenzyme complex; P22694+P31323; PKA-R2B holoenzyme dissociation, Cy5-IP20 fluorescence polarization; R2B truncated from residue 108, S112A mutant; 0% DMSO only, 100% 113 µM cGMP; activation, % at 11.4 µM; 0.079% of 340,000 active;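 active = activation above a cutoff set at the mean over all compounds plus 3 SD, cut at about 18% in these data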;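 also: higher means more holoenzyme dissociation and a rise in polarization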
Target sequence (P31323 whole entry, looked up, other chains not shown, the tested form may be a part): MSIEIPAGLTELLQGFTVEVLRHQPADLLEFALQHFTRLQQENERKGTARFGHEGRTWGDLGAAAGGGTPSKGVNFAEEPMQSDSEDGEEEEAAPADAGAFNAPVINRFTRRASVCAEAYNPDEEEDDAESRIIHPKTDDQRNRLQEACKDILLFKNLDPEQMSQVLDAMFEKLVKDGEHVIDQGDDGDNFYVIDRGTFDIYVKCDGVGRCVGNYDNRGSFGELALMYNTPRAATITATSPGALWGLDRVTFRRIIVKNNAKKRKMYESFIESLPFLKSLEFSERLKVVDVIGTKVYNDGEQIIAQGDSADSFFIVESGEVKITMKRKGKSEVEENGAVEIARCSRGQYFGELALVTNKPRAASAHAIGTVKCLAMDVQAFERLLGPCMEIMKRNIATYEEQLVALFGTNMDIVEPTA
SR-BI uptake up: enhances SR-BI lipid uptake from DiI-HDL; activation, % at 12.5 µM; 0.096% of 320,000 active; AID 504775; CHO ldlA[mSR-BI] cells, DiI-HDL uptake fluorescence, 3 h; 100 = double the neutral-control signal;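 active = mean replicate activation of at least 60% and every replicate at or above 60%; inconclusive = mean or all-replicate condition met, but not both; inactive = mean below 60% and not all replicates reaching 60%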
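Test system: SR-BI-overexpressing, LDLR-lacking CHO cells; Medium: Ham's F12 with 0.5% BSA, HEPES 25 mM, pH 7.4; Schedule: 3 h, 37 °C; Technique: bottom-read fluorescence, 550/595 nm.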
PKA-R1A act: activates the PKA-R1A holoenzyme complex; 0.083% of 340,000 active; activation, % at 11.4 µM; P00514+P68181; PKA-R1A dissociation, Cy5-IP20 fluorescence polarization; scaled: DMSO 0%, 113 µM cGMP 100%; AID 504707;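 active = percent activation above the mean of all tested compounds plus 3 SD, cut at about 19% in these data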;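 also: higher means more PKAc released from R1A so a rise in polarization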
Large screens that a line does not name were inactive.

CC(C)C1C(=O)N(Cc2cn(CCC3OCCO3)nn2)CCS(=O)(=O)N1Cc1ccc(-c2ccc(F)cc2)cc1 (centres undefined)	none (no result: SR-BI HDL uptake, SR-BI uptake up)
COc1cccc(NC(=O)Cc2nc(-c3ccccc3)sc2-c2ccc(C)cc2)c1	SR-BI HDL uptake 86
Oc1ccc(Cl)cc1C1=NNC(c2ccc(Cl)cc2)C1 (centres undefined)	SR-BI HDL uptake 84
O=C(N/N=C\c1cc(Cl)ccc1O)c1ccc(S(=O)(=O)N2CCCCC2)cc1	SR-BI HDL uptake 135
CCOc1ccc2nc(NCCNC(=O)Nc3ccccc3)c(C#N)cc2c1	Vif inh 57
Cc1cc(C)cc(C(=O)Nc2ccc(N3CCCC3)cc2)c1	SR-BI HDL uptake 87
CCC(=O)N1CCC(C)(C(=O)Nc2ccc3c(c2)OCCO3)C1 (centres undefined)	none (no result: SR-BI HDL uptake, PKA-R2B act, SR-BI uptake up, PKA-R1A act)
O=C(N/N=C/c1ccc(Cl)cc1Cl)c1ccncc1	none
NNC(=O)c1oc2nc(-c3cccs3)cc(-c3ccco3)c2c1N	none
Cc1ccc(C(=O)Nc2nn(C)c3cccc(F)c23)cc1	Vif inh 50 (no result: SR-BI HDL uptake, PKA-R2B act, SR-BI uptake up, PKA-R1A act)
C[C@@H]1CN([C@@H](C)CO)C(=O)Cc2cc(NC(=O)Nc3ccc(F)cc3)ccc2O[C@@H]1CN(C)Cc1ccc(Cl)c(Cl)c1	SR-BI uptake up 93
COCCCn1c(=O)/c(=C\c2ccccc2OC(F)F)s/c1=C(/C#N)C(N)=O	Vif inh 139
COc1ccc(NC(=O)C(=O)c2cn(CC(=O)N3CCCC3)c3ccccc23)cc1OC	SR-BI HDL uptake 80
Cc1noc(C)c1COc1ccc(C(=O)Nc2nnc(CC(C)C)s2)cc1	SR-BI HDL uptake 82
Cc1ccc(NC(=O)c2ccc(=O)[nH]c2)cc1S(=O)(=O)N1CCCCCC1	SR-BI HDL uptake 80
CCOC(=O)C1=C(Nc2ccccc2)CC(C)(O)C(C(=O)OCC)C1c1ccccc1 (centres undefined)	SR-BI uptake up 64
CC(C)CN(C(=O)c1cccc(F)c1)c1c(N)n(CC(C)C)c(=O)[nH]c1=O	none (no result: SR-BI HDL uptake, SR-BI uptake up)
COCCSc1nnc(NS(=O)(=O)c2ccccc2)s1	Vif inh 56
Cc1ccc(NC(=O)CCc2c(C)nn(-c3ccc(N4CCCCC4)nn3)c2C)cc1C	none
Cc1nc(-c2ccc(Cl)cc2)sc1C1(C)CC(c2ccc(OC(F)(F)F)cc2)=NO1 (centres undefined)	none
CC1(C)CC(=O)C=C(c2n[nH]nc2C2=CCCCC2)C1	none (no result: SR-BI HDL uptake, SR-BI uptake up)
CCOC(=O)c1cc(C(=O)Nc2sc3c(c2C#N)CCCC3)nn1C	SR-BI HDL uptake 76
O=C(N/N=C/c1cc(Cl)cc([N+](=O)[O-])c1O)c1cccc(S(=O)(=O)N2CCOCC2)c1	SR-BI HDL uptake 125
CC(=O)Nc1cccc(OCC(=O)Nc2cccc(S(=O)(=O)N3CCCC3)c2)c1	SR-BI uptake up 449
COC(=O)CN1C(=S)N(c2ccc(OC)cc2)C(=O)/C1=C/c1cccs1	none
Cc1c(C(c2ccc(C(=O)O)cc2)c2c(C)n(C)n(-c3ccccc3)c2=O)c(=O)n(-c2ccccc2)n1C	SR-BI HDL uptake 76
Cc1cc(-c2nnc(SCC(=O)Nc3ccccc3F)n2N)n[nH]1	none
O=C1C=C(c2ccc(F)cc2OCc2ccccc2)C[C@@H](c2ccc(F)cc2)C1	SR-BI HDL uptake 75
CCCNC(=O)C[C@@H]1C[C@H]2c3cc(NC(=O)c4ccc5c(c4)OCO5)ccc3O[C@H]2[C@@H](CO)O1	none (no result: SR-BI HDL uptake, SR-BI uptake up)
CCOC(=O)c1ccc(NC(=O)c2cccc(S(=O)(=O)N3CCOCC3)c2)cc1	SR-BI HDL uptake 83
COc1ccc(OC)c(NC(=O)C(=O)c2cn(CC(=O)N3CCCC3)c3ccccc23)c1	SR-BI HDL uptake 80
COc1ccc(-c2nc(C)sc2CC(=O)O)cc1OC	none
COc1cc(C)c(S(=O)(=O)NCc2cccnc2)cc1C	none
OCC#CCSc1nnc(-c2cccc3ccccc23)o1	none
Cc1ccc(-c2nn3c(C)nnc3s2)cc1NC(=O)c1ccc(Br)o1	none
Cc1ccc(/C=C2\CCOC2=O)cc1	none
COc1ccc(C(=O)N2CCCC(c3cc(C(=O)NCc4ccccc4)no3)C2)cc1 (centres undefined)	none (no result: SR-BI HDL uptake, PKA-R2B act, SR-BI uptake up, PKA-R1A act)
Cc1c(C(=O)Nc2cccc([N+](=O)[O-])c2)csc1-c1ccccc1	SR-BI HDL uptake 89
Cc1nc(-c2nnc(SCC(=O)Nc3ccc(Cl)cc3)n2C)cs1	none
Cc1ccc(C(=O)OCC(=O)N2c3ccccc3NC(=O)C2(C)C)cc1S(=O)(=O)N1CCCCC1	SR-BI HDL uptake 84
CCOc1cc(NC(=O)c2ccccc2OC)c(OCC)cc1NC(=O)c1ccccc1	none
CC(C)Sc1nc2c(c(=O)n1C)SC(C)C2 (centres undefined)	SR-BI uptake up 183 (no result: Vif inh)
Cn1nc(C(F)(F)F)c2cc(C(=O)Nc3ccc(C(F)(F)F)cc3)sc21	SR-BI HDL uptake 84
COc1cc(N)ccc1-c1cc2ccccc2oc1=O	none
CCOC(=O)C1(C)CCCCCN1C(=O)c1ccccc1F (centres undefined)	none (no result: SR-BI HDL uptake, PKA-R2B act, SR-BI uptake up, PKA-R1A act)
CCOC(=O)c1ccc(NC(=O)c2ccc(C)c(S(=O)(=O)N3CCOCC3)c2)cc1	SR-BI HDL uptake 87
COc1ccc(Nc2nc(-c3ccccc3)nc3ccccc23)cc1	none
Cc1nnsc1C(=O)N/N=C/c1ccc2ccccc2c1O	SR-BI HDL uptake 126
O=C1CSC(=S)N1Cc1ccccc1	none (no result: SR-BI HDL uptake, SR-BI uptake up)
O=C1CCCc2c1oc1c2CCCC1	none
CCOC(=O)C1=CCN(S(=O)(=O)c2ccccc2Cl)C1c1ccccc1 (centres undefined)	none (no result: SR-BI HDL uptake, PKA-R2B act, SR-BI uptake up, PKA-R1A act)
O=[N+]([O-])c1ccc(S(=O)(=O)Nc2nc3ccccc3nc2Nc2ccccc2)cc1	SR-BI HDL uptake 78 (no result: PKA-R2B act, PKA-R1A act)
COc1ccccc1-c1noc(-c2cc(OC)c(OC)c(OC)c2)n1	none
CC(=O)c1c(C)[nH]c(C(=O)OCc2cccc(Cl)c2)c1C	SR-BI HDL uptake 71
COc1ccccc1C(=O)Nc1cc2cc(Br)ccc2oc1=O	SR-BI HDL uptake 100
COc1ccc(OC)c(S(=O)(=O)N2CCCC(C(=O)NCc3cccnc3)C2)c1 (centres undefined)	Vif inh 60 (no result: SR-BI HDL uptake, SR-BI uptake up)
Cc1c(C(C)C[C@H](C)O)oc(=O)c2c1Oc1c(C)c(C(C)C[C@H](C)O)oc(=O)c1C2 (some centres undefined)	none
CCOc1ccc(NC(=O)CN(c2ccc(OC)c(OC)c2)S(=O)(=O)c2ccc(C)cc2)cc1	none
Cc1cc(-c2cc(-c3ccccc3)on2)nc(NC2CCCC2)n1	SR-BI HDL uptake 81
COc1cccc(NC(=O)c2ccnc(N3CCC(C(=O)NCc4ccccc4OC)CC3)c2)c1	SR-BI HDL uptake 87
Oc1ccc(Cl)cc1C1=NNC(c2cc(Br)cc3c2OCOC3)C1 (centres undefined)	none
